Data as given in ChEMBL document CHEMBL1157678, “alpha-Glucosidase inhibitory antihyperglycemic activity of substituted chromenone derivatives” (Bioorg Med Chem, 2010).
Calls of active or inactive are those of the source. The rule behind the calls is not given here.

Experiments:
[1] = Inhibition of rat intestinal alpha-glucosidase after 5 mins by spectrophotometry
In short: (§1)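 Enzyme source was the supernatant of sonicated rat intestinal homogenate after centrifugation. Sample (5 mg/mL DMSO stock) in 100 mM phosphate buffer pH 6.8 was preincubated with enzyme for 5 min, then 5 mM p-nitrophenyl-α-D-glucopyranoside added. p-Nitrophenol was read at 405 nm 5 min later, with substrate-free blanks and a DMSO control. Inhibition (%) = (1 − B/A) × 100; IC50 by logarithmic regression.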

Rattus norvegicus [2] = organism: Rattus norvegicus; test: Inhibition of rat intestinal alpha-glucosidase at 100 ug/mL after 5 mins by spectrophotometry; in short: as §1
[3] = tested on: Radical scavenging activity; test: Antioxidant activity assessed as DPPH radical scavenging activity at 25 ug/mL after 30 mins by spectrophotometry; type: functional
In short: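 Test sample in DMSO (1 mg/mL stock) was mixed with 0.1 M Tris–HCl pH 7.4 and 0.5 mM DPPH in absolute ethanol. The mixture was shaken and kept in the dark 30 min, then absorbance read at 517 nm. Scavenging (%) = (1 − B/A) × 100 against a control without sample.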

Rattus norvegicus [4] = test: Antihyperglycemic activity in overnight fasted starch-induced hyperglycemic Wistar rat assessed as decrease in plasma glucose level at 10 mg/kg, po administered 15 mins before starch challenge measured after 30 to 120 mins by glucose oxidase method; type: functional, organism-based; set-up: dose 10 mg/kg
In short: (§2)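 Wistar rats of either sex (195–215 g), housed at 22 °C with a 12 h light/dark cycle, fasted overnight. Test agent suspended in normal saline and given orally by gastric intubation; controls received saline. Soluble starch (2 g/kg in saline) fed 15 min later. Retro-orbital blood was collected into EDTA for plasma glucose at 0–120 min. Plasma glucose AUC by trapezoid formula.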

Rattus norvegicus [5] = organism: Rattus norvegicus; test: Mixed noncompetitive inhibition of rat intestinal alpha-glucosidase at 10.6 uM by Lineweaver-Burke plot analysis
In short: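 Conditions follow the rat intestinal α-glucosidase/p-NPG assay, but Vmax kinetics were recorded over 10 min at 30 s intervals after a 10 s lag following substrate addition. Substrate was used at various dilutions, with or without preincubation of inhibitor. Data were analysed on a Lineweaver–Burk plot.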

Rattus norvegicus [6] = test: Antihyperglycemic activity in overnight fasted starch-induced hyperglycemic Wistar rat assessed as decrease in plasma glucose level at 100 mg/kg, po administered 15 mins before starch challenge measured after 30 to 120 mins by glucose oxidase method; type: functional, organism-based; set-up: dose 100 mg/kg; in short: as §2

Row | SMILES | IC50 [1] [µM] | inhibition (Rattus norvegicus [2]) | Activity [3] | Activity (Rattus norvegicus [4]) | inhibition (Rattus norvegicus [5]) | Activity (Rattus norvegicus [6])
1 | Cc1c(O)ccc2c(CCl)cc(=O)oc12 | 68.7 | 72.7% | 28.5% |  |  | 
2 | C[C@H]1O[C@H](O[C@H]2[C@H](O)[C@@H](O)[C@@H](O[C@H]3[C@H](O)[C@@H](O)C(O)O[C@@H]3CO)O[C@@H]2CO)[C@H](O)[C@@H](O)[C@@H]1N[C@H]1C=C(CO)[C@@H](O)[C@H](O)[C@H]1O (some centres undefined) |  |  |  | Active |  | 
3 | CC(=O)c1cc2cc(Br)ccc2oc1=O |  | 31.9% | 1.52% |  |  | 
4 | COc1ccc(-c2ccc3oc(=O)c(C#N)c(C)c3c2)cn1 | 44.5 | 93.1% | 35% |  |  | 
5 | CC(=O)c1cc2cc(-c3ccc(Cl)cc3)ccc2oc1=O | 96.4 | 76.9% | 12.5% |  |  | 
6 | CCOC(=O)c1cc2ccccc2oc1=O |  | 47% | 1.82% |  |  | 
7 | CC(=O)c1cc2cc(-c3ccc(N4CCOCC4)cc3)ccc2oc1=O | 49 | 85.1% | 20.5% |  |  | 
8 | CC(=O)c1cc2cc(-c3ccc(F)cc3)ccc2oc1=O | 53.1 | 74.3% | 15.6% |  |  | 
9 | Cc1c(Cl)c(=O)oc2cc(O)ccc12 | 128 | 77.8% | 20.8% |  |  | 
10 | COc1ccc(-c2ccc3oc(=O)c(C(C)=O)cc3c2)cn1 | 28.2 | 86% | inactive |  | Active | Active
11 | CCOC(=O)c1cc2cc(-c3ccc(C)cc3)ccc2oc1=O | 112 | 65.9% | inactive |  |  | 
12 | CCOC(=O)c1cc2cc(-c3ccccc3)ccc2oc1=O | 186 | 77.1% | 4.8% |  |  | 
13 | O=C(c1ccccc1)c1cc2ccccc2oc1=O |  | 44.4% | 30.8% |  |  | 
14 | O=c1cc(CCl)c2ccc(O)cc2o1 | 243 | 78.3% | 1.32% |  |  | 
15 | CC(=O)c1cc2cc(-c3cccnc3)ccc2oc1=O | 58.1 | 96.4% | 3.72% |  |  | 
16 | CCOC(=O)c1cc2ccc(O)cc2oc1=O | 91 | 77.6% | inactive |  |  | 
17 | CCOC(=O)c1cc2cc(-c3cncnc3)ccc2oc1=O | 40.5 | 80.4% | inactive |  |  | 
18 | CC(=O)c1cc2cc(-c3cncnc3)ccc2oc1=O | 37.2 | 83.5% | inactive |  |  | 
19 | CCOC(=O)c1cc2cc(-c3ccc(OC)nc3)ccc2oc1=O | 105 | 76.9% | inactive |  |  | 
20 | CC(=O)c1cc2ccccc2oc1=O |  | 53.2% | 0.83% |  |  | 
21 | O=C(c1ccccc1)c1cc2cc(Br)ccc2oc1=O |  | 18.1% | 2.22% |  |  | 
22 | O=C(c1ccccc1)c1cc2ccc(O)cc2oc1=O |  | 53.7% | inactive |  |  | 
23 | CC(=O)c1cc2cc(-c3ccc(C)cc3)ccc2oc1=O | 52.6 | 86.5% | inactive |  |  | 
24 | Cc1c(C#N)c(=O)oc2ccc(-c3ccccc3)cc12 | 52.9 | 95.5% | 10.4% |  |  | 
25 | CC(=O)c1cc2cc(-c3ccccc3)ccc2oc1=O |  | inactive | 19.6% |  |  | 
26 | O=C(c1ccccc1)c1cc2cc(-c3ccccc3)ccc2oc1=O | 52.2 | 70% | 2.45% |  |  | 
27 | CCOC(=O)c1cc2cc(-c3ccc(F)cc3)ccc2oc1=O | 37.6 | 66.7% | inactive |  |  | 
